KCNQ1 block – inhibitors of human KCNQ1 potassium channel; actives 1.3% (n = 310,000); P51787; AID 2642; CHO-K1 KCNQ1, FluxOR thallium flux fluorescence; active compounds read high; B-score at 10 µM;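 active = compounds whose thallium flux B-score, printed positive for inhibition, exceeds three library SD while starting fluorescence stays within three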;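 also: channel opened by potassium depolarization with thallium stimulus after 20 min compound exposure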
KCNK3 block – human KCNK3 channel inhibition, primary screen; O14649; CHO-KCNK3 thallium flux, FluxOR fluorescence; active compounds read low; B-score at 10 µM; actives 0.84% (n = 340,000); AID 602410;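 active = B-score under library mean minus 4 SD, starting fluorescence ratio at most library mean plus 5 SD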;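 also: more negative B-score means stronger inhibition of thallium flux through KCNK3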
KCNQ1 pot – potentiators or activators of human KCNQ1 potassium channel | P51787 | CHO-K1 KCNQ1, thallium flux FluxOR fluorescence; active compounds read high | B-score at 10 µM | actives 0.35% (n = 310,000);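 active = fluorescence ratio B-score, a plate-corrected score, at least three library SD, with initial intensity B-score within 5 SD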
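Assay system: CHO-K1 cells stably expressing KCNQ1. Medium: assay buffer for compound exposure, DMSO matched across wells. Timing: 37 °C overnight plating, 90-min dark dye load, 20-min compound pretreatment. Signal: kinetic FluxOR fluorescence, 10 s baseline plus 110 s post-stimulus.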
KCNK9 block – inhibitors of human KCNK9 two-pore domain potassium channel; HEK293 KCNK9, FluxOR thallium flux fluorescence; active compounds read low; B-score at 10 µM; actives 1.2% (n = 310,000); AID 488922;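 active = ratio B-score over 3 SD below the library mean, with starting fluorescence within 5 SD of its mean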;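 also: negative B-score means less thallium flux so channel inhibition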
hERG rescue – shields human hERG channel from block by proarrhythmic agents | Q12809 | CHO-hERG, FluxOR thallium flux, dofetilide IC70 present | activation (rescue from dofetilide block), less the hit threshold, % at 10 µM | actives 0.51% (n = 310,000) | AID 1511;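 active = activation above the mean of controls blocked by dofetilide plus 5 SD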;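 also: thallium influx through hERG after potassium depolarization seen as dye fluorescence rise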
Cl transport mod – KCC2 (human) Cl- transport modulation. actives 2.2% (n = 190,000). KCC2 cells, thallium flux FluoZin-2 fluorescence. Q9H2X9. B-score of Tl+ flux slope (higher = more flux/activation; lower = inhibition) at 10 µM;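 active = thallium flux slope and its plate-corrected score both differing from the plate sample mean at a set confidence after two filtering rounds, in either direction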;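 also: slope of fluorescence scaled to starting intensity during 10 to 20 s after thallium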
KCNK9 block conf – human KCNK9 inhibitor confirmation | AID 492992 | shares compounds with KCNK9 block | actives 43% (n = 4,900) | inhibition, % at 10 µM | HEK293 KCNK9 cells, FluxOR thallium flux fluorescence;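 active = thallium signal inhibited by more than 5 SD of the compound-free buffer control wells, on both duplicate plates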;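 also: 0% = assay buffer control wells without compound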
Kir21 sel – tests whether KCNK9 modulators also affect mouse Kir2.1; shares compounds with KCNK9 block; Kir2.1 cells, FluxOR thallium flux fluorescence; inhibition, % at 10 µM; actives 4% (n = 4,900);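 active = thallium signal drop more than 5 SD beyond the mean of the no-compound control wells, seen in both duplicate plates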;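 also: signal is fluorescence rise after thallium addition divided by baseline fluorescence; plate controls were assay buffer only for no effect and full block by chlorpromazine control for full effect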
HEK293 Tl ctr – second check of KCNK9 modulator effects in non-induced HEK293 cells; actives 40% (n = 4,900); shares compounds with KCNK9 block; inhibition, % at 10 µM; AID 492997; FluxOR thallium flux;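 active = thallium signal drop beyond 5 SD of the untreated control mean, on both duplicate plates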;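 also: plate controls were buffer only IC0 wells for no effect and SID17386958 at its maximal inhibitory level for full effect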
KCNK3 inh conf – confirmation of human KCNK3 two-pore domain potassium channel inhibitors; AID 651638; CHO-KCNK3 thallium flux, FluxOR fluorescence; 0% buffer, 100% carvedilol maximal block; ratio percent of control, % at 10 µM; actives 99% (n = 2,400); shares compounds with KCNK3 block;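 active = ratio percent of control, averaged over triplicates, above buffer control mean plus 5 SD, cut at about 64% in these data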;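 also: ratio is the fluorescence rise from min to max over baseline after thallium stimulus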
KCNK3 noninduced – counter-screen for KCNK3 inhibitors: effect in non-induced cells; non-induced KCNK3 parental cells, FluxOR thallium flux; active compounds read low; shares compounds with KCNK3 block; actives 40% (n = 2,400); thallium flux ratio (lower = more inhibition) at 10 µM;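 active = thallium flux ratio, averaged over three wells, more than 5 SD below the buffer control mean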;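 also: host cells are CHO cells without KCNK3 induction; ratio is peak minus trough fluorescence over baseline then normalized to buffer controls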
The depositor's hits bear a star. This is a sample that favours compounds with a hit; in the whole collection about 4.1% have one here.

`Cc1cc(C)cc(OCC(=O)Nc2cccc(-c3nnc(-c4ccco4)o3)c2)c1` gave KCNQ1 block inactive, KCNK3 block -12*, KCNQ1 pot inactive, KCNK9 block -10*, hERG rescue -28, KCNK9 block conf 44%*, Kir21 sel inactive, HEK293 Tl ctr 60%*, KCNK3 inh conf 115* and KCNK3 noninduced inactive.
For CCN(Cc1ccccc1)C(c1cccc(C#N)c1)c1nnnn1C(C)(C)C (centres undefined) the results were KCNQ1 block inactive, KCNK3 block -9.2*, KCNQ1 pot inactive, KCNK9 block -14*, hERG rescue -1, Cl transport mod -0.068, KCNK9 block conf 64%*, Kir21 sel inactive, HEK293 Tl ctr 43%*, KCNK3 inh conf 102* and KCNK3 noninduced inactive.
`COc1ccc(S(=O)(=O)N2CCN(C(=O)c3ccc(=O)[nH]n3)CC2)cc1OC` gave KCNK3 block inactive.
Screening N/C(Cc1ccc([N+](=O)[O-])cc1)=N\OC(=O)C(c1ccccc1)c1ccccc1 returned KCNQ1 block inactive, KCNK3 block -9.6*, KCNQ1 pot inactive, KCNK9 block -10*, hERG rescue -5, KCNK9 block conf 34%*, Kir21 sel inactive, HEK293 Tl ctr 40%*, KCNK3 inh conf 126* and KCNK3 noninduced inactive.
CC1=NN(C(=O)COc2cc(C)ccc2C(C)C)C(O)(c2ccccc2)C1 (centres undefined) was read as KCNQ1 block inactive, KCNK3 block -9.8*, KCNQ1 pot inactive, KCNK9 block -15*, hERG rescue -11, Cl transport mod -1.2, KCNK9 block conf 58%*, Kir21 sel inactive, HEK293 Tl ctr 38%*, KCNK3 inh conf 120* and KCNK3 noninduced 0.16*.
Screening CCCCCOc1ccc(Br)cc1/C(C)=N/NC1=NCCN1 returned KCNQ1 block inactive, KCNK3 block -11*, KCNQ1 pot inactive, KCNK9 block -11*, hERG rescue -22, Cl transport mod -0.74, KCNK9 block conf 41%*, Kir21 sel 66%*, HEK293 Tl ctr inactive, KCNK3 inh conf 105* and KCNK3 noninduced 0.13*.
For COc1ccc(-c2cc(C)no2)cc1S(=O)(=O)NCc1ccc(OC(C)C)cc1 the results were KCNQ1 block inactive, KCNK3 block inactive, KCNQ1 pot inactive, KCNK9 block inactive and hERG rescue -8.
COC(=O)C1=C(C)N=C2SC(C#N)=C(N)N2C1c1ccc(OC)cc1 (centres undefined) was read as KCNQ1 block inactive, KCNK3 block -10*, KCNQ1 pot inactive, KCNK9 block -8.9*, hERG rescue -6, Cl transport mod -0.061, KCNK9 block conf 50%*, Kir21 sel inactive, HEK293 Tl ctr inactive, KCNK3 inh conf 112* and KCNK3 noninduced inactive.
CCC1C2CN(C(C)=O)CC=C2C(C#N)=C(N)C1(C#N)C#N (centres undefined) was read as KCNQ1 block inactive, KCNK3 block inactive, KCNQ1 pot inactive, KCNK9 block inactive, hERG rescue -9 and Cl transport mod -0.16.
N#CCC(=O)Nc1ccc(C(=O)OCc2ccccc2Oc2ccccc2)cc1 was read as KCNQ1 block inactive, KCNK3 block -10*, KCNQ1 pot inactive, KCNK9 block -11*, hERG rescue -14, KCNK9 block conf 58%*, Kir21 sel inactive, HEK293 Tl ctr 25%*, KCNK3 inh conf 115* and KCNK3 noninduced 0.15*.
Screening CCC(C)(C)C1CCC2(CC1)NC(=O)N(CC(=O)N(C)Cc1ccc3c(c1)OCCO3)C2=O (centres undefined) returned KCNK3 block inactive.
`CCOC(=O)c1ccc(Oc2nc(SC)nc(N(C)C)n2)cc1` gave KCNQ1 block inactive, KCNK3 block -9.8*, KCNQ1 pot inactive, KCNK9 block -8.8*, hERG rescue -3, Cl transport mod -1.1, KCNK9 block conf 48%*, Kir21 sel inactive, HEK293 Tl ctr 42%*, KCNK3 inh conf 103* and KCNK3 noninduced inactive.
COc1ccc(Oc2ccc(N/C=C/C(=O)C(C)(C)C)cc2)cc1 was read as KCNQ1 block inactive, KCNK3 block inactive, KCNQ1 pot inactive, KCNK9 block inactive, hERG rescue -8, Cl transport mod -0.19, KCNK9 block conf inactive, Kir21 sel inactive and HEK293 Tl ctr inactive.
For Cc1cc2nnc(SC3CCCCN(C(=O)c4ccc(F)cc4)C3=O)n2c2ccccc12 (centres undefined) the results were KCNQ1 block inactive, KCNK3 block inactive, KCNQ1 pot inactive, KCNK9 block inactive, hERG rescue -5, Cl transport mod 0.61, KCNK9 block conf inactive, Kir21 sel inactive and HEK293 Tl ctr inactive.
`CCN(CC)c1ccc2nc3c4ccccc4c(=O)cc-3oc2c1` gave KCNQ1 block inactive, KCNQ1 pot inactive, KCNK9 block inactive and hERG rescue -2.
C/C=C(/C)C(=O)OC1c2c(ccc3ccc(=O)oc23)OC(C)(C)C1OC(=O)/C(C)=C\C (centres undefined) was read as KCNQ1 block inactive, KCNK3 block -9.1*, KCNQ1 pot inactive, KCNK9 block -13*, hERG rescue -8, Cl transport mod -1, KCNK9 block conf 59%*, Kir21 sel inactive, HEK293 Tl ctr 35%*, KCNK3 inh conf 126* and KCNK3 noninduced 0.14*.

Source: PubChem BioAssay (several laboratories)
